The record followed here is PubChem BioAssay.

The nature of assay [1]: thallium flux activation in parental CHO cells, counter-screen for KCNQ1 potentiator project (AID 493006;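 active = duplicate-averaged activation above buffer control mean plus 5 SD of those controls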). Particulars: parental CHO-K1 cells, FluxOR thallium flux, at 10 µM; stronger effect = higher value. Summed up: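 Assay system: parental CHO-K1 cells lacking KCNQ1, loaded with FluxOR thallium dye; timing: dye 90 min RT, compound 20 min RT; signal: kinetic thallium-flux fluorescence; repeats: duplicate wells per compound, percent values averaged; benchmarks: buffer and R-L3 controls; reagent: Potassium/thallium depolarization pulse; read-out: fluorescence change ratio scaled 0% buffer, 100% R-L3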

Assay [2] deals with Potassium voltage-gated channel subfamily KQT member 1 (Homo sapiens) (UniProt P51787). Kind of assay: KCNQ1 potassium channel potentiators, confirmation, FluxOR thallium flux, CHO cells, duplicates (AID 493007;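 active = potentiation averaged over duplicate wells exceeding buffer-only control mean by more than 3 SD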;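 as to outcome: cells depolarized by a potassium plus thallium sulfate stimulus after compound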). Particulars: KCNQ1 cell line, FluxOR thallium flux fluorescence, at 10 µM; stronger effect = higher value, % of reference activator effect, buffer zero. Summed up: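 material = CHO cells stably expressing the KCNQ1 potassium channel | repeats = duplicate wells per compound | measure = percent activation between buffer and R-L3 responses | signal = FluxOR thallium-flux fluorescence, kinetic read | schedule = FluxOR dye loading 90 min, compound exposure 20 min, room temperature | control set = buffer and R-L3 controls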
Chain of Potassium voltage-gated channel subfamily KQT member 1 (Homo sapiens) (P51787 whole entry, looked up): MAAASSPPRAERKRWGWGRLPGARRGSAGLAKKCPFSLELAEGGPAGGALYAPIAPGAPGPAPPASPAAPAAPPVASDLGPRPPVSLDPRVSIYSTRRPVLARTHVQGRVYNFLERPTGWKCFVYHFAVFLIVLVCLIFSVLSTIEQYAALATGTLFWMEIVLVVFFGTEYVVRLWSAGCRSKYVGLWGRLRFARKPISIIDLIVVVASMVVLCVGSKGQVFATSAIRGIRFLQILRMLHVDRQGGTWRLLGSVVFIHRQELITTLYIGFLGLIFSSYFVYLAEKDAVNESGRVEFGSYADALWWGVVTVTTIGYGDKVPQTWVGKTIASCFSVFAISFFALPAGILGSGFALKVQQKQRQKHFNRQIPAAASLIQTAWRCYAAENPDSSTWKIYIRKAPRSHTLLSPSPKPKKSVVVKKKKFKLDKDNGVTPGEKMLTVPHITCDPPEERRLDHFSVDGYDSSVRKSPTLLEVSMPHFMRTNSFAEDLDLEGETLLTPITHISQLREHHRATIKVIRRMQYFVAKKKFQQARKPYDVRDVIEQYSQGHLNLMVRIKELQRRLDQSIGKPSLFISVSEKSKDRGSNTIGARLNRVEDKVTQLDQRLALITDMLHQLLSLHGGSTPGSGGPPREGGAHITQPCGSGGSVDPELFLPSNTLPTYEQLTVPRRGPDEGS

Assay [3] addresses Potassium voltage-gated channel subfamily KQT member 2 (Rattus norvegicus) (UniProt O88943). Kind of assay: rat KCNQ2 channel potentiation, selectivity assay for KCNQ1 potentiator project, KCNQ2-CHO-K1 cells (AID 493009;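 active = mean duplicate potentiation above the buffer control mean plus 5 SD of buffer wells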;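 also: assay conditions were tuned for KCNQ1 rather than KCNQ2 modulators; signal is max minus min fluorescence divided by baseline after thallium stimulus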). Particulars: FluxOR thallium flux fluorescence, at 10 µM; stronger effect = higher value, scaled: buffer 0, activator control 100.
Assay [4] deals with Potassium voltage-gated channel subfamily KQT member 1 (Homo sapiens) (UniProt P51787). The experiment in a line: KCNQ1 channel current potentiators, confirmation, orthogonal assay for KCNQ1 potentiator project, IonWorks patch clamp, KCNQ1-CHO cells (AID 493184;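 active = current rise at least 3 SD above the untreated control mean in each of two repeat wells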;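 as to current potentiation: percent change of the same well's current before compound addition so 0% = no change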). The note with it: automated patch clamp current, at 10 µM; stronger effect = higher value. The method, boiled down: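 Assay system – CHO cells carrying KCNQ1 · Medium – pH 7.4 external bath · Probe or stimulus – depolarizing pulse to +40 mV from -90 mV · Compound dosing – one dose, 10 µM final · Measured by – automated perforated-patch electrophysiology · Measure – % potentiation of steady-state current relative to pre-compound · Repeats – two replicates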
A general note: The patch-clamp technique gives a direct electrical read-out from membranes.

For assay [5], the target named is Potassium voltage-gated channel subfamily E member 1 (Homo sapiens) + Potassium voltage-gated channel subfamily KQT member 1 (Homo sapiens) (UniProt P15382+P51787). The experiment in a line: KCNQ1/KCNE1 complex potentiators, confirmation, selectivity assay for KCNQ1 potentiator project, thallium flux, CHO-K1 KCNQ1/E1 cells (AID 493186). Particulars: FluxOR thallium flux, at 10 µM; stronger effect = higher value. Summed up:
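Assay system: CHO-K1 cells with KCNQ1/E1 | Dosing: Single compound concentration per well | Incubation: Dye 90 min, compound 20 min, room temperature | Measured by: FluxOR Tl+ flux fluorescence, kinetic read | Controls: Buffer low control, R-L3 high control | Replicates: Duplicate wells per compound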

Each structure is given as a SMILES string. Calls of active or inactive are those of the source.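 The calls were made as follows, unless noted: active = mean duplicate activation above the buffer control mean plus 5 SD of those controls; inactive = the rest.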

Chain of Potassium voltage-gated channel subfamily E member 1 (Homo sapiens) + Potassium voltage-gated channel subfamily KQT member 1 (Homo sapiens) (P51787 whole entry, looked up): as the sequence (P51787 whole entry, looked up) above
Chain of Potassium voltage-gated channel subfamily KQT member 2 (Rattus norvegicus) (O88943 whole entry, looked up): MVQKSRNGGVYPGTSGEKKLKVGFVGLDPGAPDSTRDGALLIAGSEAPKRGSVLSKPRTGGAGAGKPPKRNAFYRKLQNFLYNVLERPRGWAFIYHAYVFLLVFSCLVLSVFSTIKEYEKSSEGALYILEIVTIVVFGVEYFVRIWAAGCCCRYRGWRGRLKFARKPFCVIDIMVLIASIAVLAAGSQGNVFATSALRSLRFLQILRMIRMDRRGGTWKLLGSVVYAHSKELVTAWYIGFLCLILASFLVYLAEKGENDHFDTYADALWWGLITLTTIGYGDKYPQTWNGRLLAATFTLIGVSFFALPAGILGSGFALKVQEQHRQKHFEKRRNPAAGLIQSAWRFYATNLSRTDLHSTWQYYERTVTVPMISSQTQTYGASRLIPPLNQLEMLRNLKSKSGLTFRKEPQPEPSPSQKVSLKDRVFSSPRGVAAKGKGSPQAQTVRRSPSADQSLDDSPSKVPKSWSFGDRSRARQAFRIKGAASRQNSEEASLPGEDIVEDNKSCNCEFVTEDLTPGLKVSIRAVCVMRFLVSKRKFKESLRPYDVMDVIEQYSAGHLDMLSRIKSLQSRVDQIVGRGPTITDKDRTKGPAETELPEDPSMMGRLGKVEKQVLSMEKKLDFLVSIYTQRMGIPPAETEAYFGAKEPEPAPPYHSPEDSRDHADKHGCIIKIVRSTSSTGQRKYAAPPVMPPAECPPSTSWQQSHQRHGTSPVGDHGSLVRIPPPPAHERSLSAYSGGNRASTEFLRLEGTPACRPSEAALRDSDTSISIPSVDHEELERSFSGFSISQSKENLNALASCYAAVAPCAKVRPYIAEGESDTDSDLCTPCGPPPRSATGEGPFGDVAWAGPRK

Take `CCOC(=O)c1c(N)sc(N)c1C(=O)OCC`: the outcome in assay [1], in assay [2], in assay [4] and in assay [5] was inactive. Also, the potentiation in assay [3] was 170% (active).
With `CCC1=NN2C(=N)/C(=C/c3ccc(OS(=O)(=O)c4ccccc4)c(OC)c3)C(=O)N=C2S1`, the result in assay [1], in assay [2], in assay [3], in assay [4] and in assay [5] was inactive.
For `CCC1CCCCN1CCCNC(=O)CSc1nc2nc(C)c(Cc3ccccc3)c(C)n2n1` (stereo not given), the result in assay [1], in assay [2], in assay [3], in assay [4] and in assay [5] was inactive.
Regarding `CCOC(=O)CSC(=S)NC(=O)c1ccc(OC)cc1`, the result in assay [1], in assay [4] and in assay [5] was inactive. Moreover, the figures for the potentiation in assay [2] and in assay [3] were 18.5% (active) and 147% (active), respectively.
Take `Nc1nnc(SCC(=O)N2CCN(c3ccccc3)CC2)n1-c1ccccc1`: the outcome in assay [1], in assay [2], in assay [3], in assay [4] and in assay [5] was inactive.
With `Cn1c(=O)c2c(ncn2CC(=O)N/N=C/C(Cl)=C/c2ccccc2)n(C)c1=O`, the result in assay [1], in assay [2], in assay [3], in assay [4] and in assay [5] was inactive.
Turning to `CN(C(=O)c1ccc2c(c1)OCO2)C1CCCCC1`, the outcome in assay [1], in assay [2], in assay [3], in assay [4] and in assay [5] was inactive.
For `Cc1cccc(NC(=O)c2cccc(NC(=O)Cc3cccs3)c2)c1`, the outcome in assay [1], in assay [3], in assay [4] and in assay [5] was inactive. Also, in assay [2], the potentiation was 17.5% (active).
As for `C=CCNC(=S)Nc1nc2c(cc1C(=O)OCC)CCCC2`, the result in assay [1], in assay [3], in assay [4] and in assay [5] was inactive. Further, the potentiation in assay [2] is 39% (active).
Turning to `O=[N+]([O-])c1cccc(/C=N/Nc2nc(NCc3ccccc3)nc(N3CCOCC3)n2)c1O`, the outcome in assay [1], in assay [2], in assay [3], in assay [4] and in assay [5] was inactive.
Take `CC1CCc2c(sc(NC(=O)C(=O)NCc3ccco3)c2C#N)C1` (stereo not given): the result in assay [1], in assay [2], in assay [3], in assay [4] and in assay [5] was inactive.
For `COCCOC(=O)/C(=C/c1ccc(OC(=O)c2ccccc2)cc1)C(C)=O`, the result in assay [1], in assay [2], in assay [3], in assay [4] and in assay [5] was inactive.
Turning to `Cc1ccc(S(=O)(=O)N2CCN(C(=O)c3ccc(Br)o3)CC2)c(C)c1`, the result in assay [1], in assay [2], in assay [3], in assay [4] and in assay [5] was inactive.
Take `Cc1cc(C)c2c(=O)n(CC(=O)Nc3ccc(Cl)cc3)sc2n1`: the outcome in assay [1], in assay [3], in assay [4] and in assay [5] was inactive. Further, the potentiation in assay [2] is 25% (active).
`Cc1cccc(C(=O)NC(=S)NNC(=O)COc2c(C)cccc2C)c1`: the outcome in assay [1], in assay [4] and in assay [5] was inactive. Besides, the potentiation in assay [2] is 29.5% (active); in assay [3] it was 176% (active).
Take `CCOc1cccc2sc(NC(=O)c3ccc(Br)s3)nc12`: the result in assay [1], in assay [2], in assay [3], in assay [4] and in assay [5] was inactive.
In the case of `Cc1ccc2nc(C3CCN(S(=O)(=O)c4ccc5ccccc5c4)CC3)[nH]c2c1`, the result in assay [1], in assay [2], in assay [3], in assay [4] and in assay [5] was inactive.
Turning to `CS(=O)(=O)c1ccc(Cl)c(NC(=O)c2cc(S(=O)(=O)N3CCOCC3)ccc2N2CCCC2)c1`, the outcome in assay [1], in assay [2], in assay [3], in assay [4] and in assay [5] was inactive.
With `CCCCOC(=O)c1ccc(NC(=S)NC(=O)c2ccco2)cc1`, the outcome in assay [1], in assay [2], in assay [3], in assay [4] and in assay [5] was inactive.
Regarding `CC(C)(C)c1ccc(-n2nc(C#N)c(Cl)cc2=O)cc1`, the result in assay [1], in assay [2], in assay [3], in assay [4] and in assay [5] was inactive.
Regarding `CNCC/C=C1/c2ccccc2CSc2ccccc21`, the outcome in assay [1], in assay [2], in assay [3], in assay [4] and in assay [5] was inactive.
As to `CCc1ccc(NC(=O)/C(C#N)=C/c2ccncc2)cc1`, the result in assay [1], in assay [2], in assay [3], in assay [4] and in assay [5] was inactive.
Consider `CN1CCN(Cc2ccc(Sc3ccc(Cl)cc3)c([N+](=O)[O-])c2)CC1`, for which the result in assay [1], in assay [3], in assay [4] and in assay [5] was inactive. The potentiation in assay [2] was 17.5% (active).
As to `Cc1ccc(CNc2nc3c([nH]2)c(=O)n(C)c(=O)n3C)cc1`, the result in assay [1], in assay [2], in assay [3], in assay [4] and in assay [5] was inactive.
Regarding `COc1ccc(NC(=O)CN2CCN(C3c4ccccc4-c4ccccc43)CC2)cc1`, the result in assay [1], in assay [2], in assay [3], in assay [4] and in assay [5] was inactive.
On to `C=CCNC(=S)NNC(=O)COc1c(Cl)cc(Cl)cc1Cl`, for which the outcome in assay [1], in assay [2], in assay [3], in assay [4] and in assay [5] was inactive.
For `O=C(COc1ccccc1Cl)NC(=S)N1CCc2ccccc21`, the result in assay [1], in assay [2], in assay [3], in assay [4] and in assay [5] was inactive.
As to `CCOC(=O)c1oc2ccc(S(=O)(=O)n3nc(-c4ccc(OC)cc4)cc3N)cc2c1C`, the result in assay [1], in assay [2], in assay [3] and in assay [5] was inactive. The current potentiation in assay [4] was 15.4% (active).
For the compound `O=C(NC(=S)NCCC1=CCCCC1)c1ccccc1Br`, the result in assay [1], in assay [4] and in assay [5] was inactive. Besides, the potentiation in assay [2] is 47% (active); in assay [3] it was 186% (active).
Turning to `O=C(NNc1cc(N2CCOCC2)nc(N2CCOCC2)n1)C12CC3CC(CC(C3)C1)C2`, the result in assay [1], in assay [3], in assay [4] and in assay [5] was inactive. The potentiation in assay [2] is 51% (active).
